Experimental data reported in ChEMBL document CHEMBL3797027, “Potent anti-proliferative actions of a non-diuretic glucosamine derivative of ethacrynic acid” (Bioorg Med Chem Lett, 2016).
The source made the active and inactive calls. The rule behind the calls is not given here.

Experiments:
[1] = Potency index, ratio of IC50 for ethacrynic acid to IC50 for test compound for cytotoxic activity against human GBM10 cells assessed as inhibition of cell proliferation incubated for 72 hrs by MTT assay; assay type: functional
Procedure, shortened: (§1)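 Index is the reference IC50 divided by the test IC50. Both IC50s were taken from MTT cell survival curves, each as mean ± SD of three independent experiments.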

[2] = system: MDA-MB-231; assay: Increase in p21 (waf1/cip1) protein expression in p53 mutant expressing human MDA-MB-231 cells at 10 to 40 uM by Western blot method; assay type: functional, cell-based
Procedure, shortened: (§2)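 H1299 (p53-null), HCT116 (p53 wild type) and MDA-MB-231 (p53 mutant) cells were treated, then lysates were immunoblotted for p53, p21, PUMA and PARP. β-Actin served as loading control.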

[3] = system: MDA-MB-231; assay: Induction of ROS generation in human MDA-MB-231 cells at 20 and 40 uM incubated for 3 hrs by DCFDA staining based fluorescence microscopy; assay type: functional, cell-based
Procedure, shortened: (§3)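 After 3 h exposure at different concentrations, DCFH-DA fluorescence was imaged by fluorescence microscopy. H2O2 (25 µM) served as positive control. In some wells, cells were pretreated with 3 mM N-acetylcysteine before compound addition.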

[4] = system: Mus musculus; assay: Toxicity in mouse assessed as induction of diarrhea at 120 mg/kg/week for 2 weeks; assay type: organism-based; conditions: in vivo, 336 h
[5] = system: NCI-H1299; assay: Induction of ROS generation in human H1299 cells at 20 and 40 uM incubated for 3 hrs after pre-incubation with 3 mM NAC for 1 hr by DCFDA staining based flow cytometry; assay type: functional, cell-based
Procedure, shortened: (§4)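 Cells were exposed for 3 h to compound, or to 25 µM H2O2 as positive control. Where indicated, 3 mM N-acetylcysteine was given 1 h before treatment. Pellets were stained with DCF-DA for 30 min, and intracellular ROS was read as fluorescence shift by flow cytometry against untreated controls.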

[6] = system: Mus musculus; assay: Toxicity in mouse assessed as induction of stress at 120 mg/kg/week for 2 weeks; assay type: organism-based; conditions: in vivo, 336 h
[7] = system: NCI-H1299; assay: Induction of ROS generation in human H1299 cells at 20 and 40 uM incubated for 3 hrs after pre-incubation with 3 mM NAC for 1 hr by DCFDA staining based fluorescence microscopy; assay type: functional, cell-based; procedure, shortened: as §3
[8] = system: MDA-MB-468; assay: Cytotoxic activity against human MDA-MB-468 cells assessed as inhibition of cell proliferation incubated for 72 hrs by MTT assay; assay type: functional, cell-based; conditions: MDA-MB-468, 72 h
Procedure, shortened: (§5)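 MTT cell survival assay. IC50 is the concentration that inhibits tumour cell proliferation by 50%, read from cell survival curves. Values are given as mean ± SD of three independent experiments.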

[9] = Potency index, ratio of IC50 for ethacrynic acid to IC50 for test compound for cytotoxic activity against human H1299 cells assessed as inhibition of cell proliferation incubated for 72 hrs by MTT assay; assay type: functional; procedure, shortened: as §1
[10] = system: HCT-116; assay: Induction of ROS generation in human HCT116 cells at 20 and 40 uM incubated for 3 hrs after pre-incubation with 3 mM NAC for 1 hr by DCFDA staining based fluorescence microscopy; assay type: functional, cell-based; procedure, shortened: as §3
[11] = system: Mus musculus; assay: Toxicity in mouse assessed as induction of tremors at 120 mg/kg/week for 2 weeks; assay type: organism-based; conditions: in vivo, 336 h
[12] = system: Mus musculus; assay: Toxicity in mouse assessed as induction of paralysis at 120 mg/kg/week for 2 weeks; assay type: organism-based; conditions: in vivo, 336 h
[13] = system: MDA-MB-231; assay: Induction of ROS generation in human MDA-MB-231 cells at 20 and 40 uM incubated for 3 hrs after pre-incubation with 3 mM NAC for 1 hr by DCFDA staining based flow cytometry; assay type: functional, cell-based; procedure, shortened: as §4
[14] = system: NCI-H1299; assay: Increase in p21 (waf1/cip1) protein expression in p53 deficient human H1299 cells at 10 to 40 uM by Western blot method; assay type: functional, cell-based; procedure, shortened: as §2
[15] = Cytotoxic activity against human H1299 cells assessed as inhibition of cell proliferation incubated for 72 hrs by MTT assay; assay type: functional, cell-based; conditions: NCI-H1299, 72 h; procedure, shortened: as §5
[16] = system: Mus musculus; assay: Toxic diuretic effect in 12 hrs fasted CD1 mouse assessed as increase in urine output at 10 mg/kg, ip measured 0 to 6 hrs post dose relative to untreated control; assay type: toxicity, organism-based; conditions: in vivo
Procedure, shortened: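 Female CD-1 mice fasted 12 h, then given compound IP at 10 mg/kg in PEG/EtOH/H2O (54:14:32). Vehicle control group included. Mice were housed singly in metabolic cages with free access to water. Voided urine was collected in graduated tubes under the cages over 0–6 h and 6–24 h after injection.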

[17] = system: NCI-H1299; assay: Induction of cell cycle arrest in p53 deficient human H1299 cells assessed as accumulation at G2/M phase incubated for 24 hrs by propidium iodide staining based flow cytometry; assay type: functional
[18] = system: NCI-H1299; assay: Reduction in cellular total thiol levels in human H1299 cells at 40 uM incubated for 3 hrs by Ellman's reagent based assay; assay type: functional
Procedure, shortened: (§6)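 Cells exposed to 0–40 µM compound for 3 h, then trypsinized. Total thiols in cell extracts were quantified with Ellman's reagent.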

[19] = Potency index, ratio of IC50 for ethacrynic acid to IC50 for test compound for cytotoxic activity against human SKBR3 cells assessed as inhibition of cell proliferation incubated for 72 hrs by MTT assay; assay type: functional, SK-BR-3
[20] = system: MCF7; assay: Cytotoxic activity against human MCF7 cells assessed as inhibition of cell proliferation incubated for 72 hrs by MTT assay; assay type: functional, cell-based; conditions: MCF7, 72 h; procedure, shortened: as §5
[21] = system: HCT-116; assay: Induction of ROS generation in human HCT116 cells at 20 and 40 uM incubated for 3 hrs by DCFDA staining based fluorescence microscopy; assay type: functional, cell-based; procedure, shortened: as §3
[22] = system: MDA-MB-231; assay: Induction of ROS generation in human MDA-MB-231 cells at 20 and 40 uM incubated for 3 hrs after pre-incubation with 3 mM NAC for 1 hr by DCFDA staining based fluorescence microscopy; assay type: functional, cell-based; procedure, shortened: as §3
[23] = target: Glutathione S-transferase P (Homo sapiens) (UniProt P09211); assay: Inhibition of GSTP1 in human HCT116 cells assessed as reduction in GST-pi activity at 50 uM pre-incubated for 3 hrs followed by chlorodinitrobenzene and reduced glutathione addition by photometric assay; conditions: HCT-116
Sequence of Glutathione S-transferase P (Homo sapiens) (P09211 2-210 limits assumed): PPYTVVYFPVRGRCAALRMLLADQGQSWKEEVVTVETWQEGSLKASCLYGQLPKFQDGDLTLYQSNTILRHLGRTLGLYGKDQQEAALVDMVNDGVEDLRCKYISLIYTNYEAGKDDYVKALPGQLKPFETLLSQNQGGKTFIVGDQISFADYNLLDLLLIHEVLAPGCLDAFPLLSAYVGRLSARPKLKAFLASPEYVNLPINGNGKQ

[24] = system: NCI-H1299; assay: Increase in cleaved PARP protein expression in p53 deficient human H1299 cells at 10 to 40 uM by Western blot method; assay type: functional, cell-based; procedure, shortened: as §2
[25] = system: HCT-116; assay: Increase in PUMA protein expression in wild type p53 expressing human HCT116 cells at 10 to 40 uM by Western blot method; assay type: functional, cell-based; procedure, shortened: as §2
[26] = system: HCT-116; assay: Increase in p21 (waf1/cip1) protein expression in wild type p53 expressing human HCT116 cells at 10 to 40 uM by Western blot method; assay type: functional, cell-based; procedure, shortened: as §2
[27] = Cytotoxic activity against human SKBR3 cells assessed as inhibition of cell proliferation incubated for 72 hrs by MTT assay; assay type: functional, cell-based; conditions: SK-BR-3, 72 h; procedure, shortened: as §5
[28] = system: NCI-H1299; assay: Reduction in cellular total thiol levels in human H1299 cells incubated for 3 hrs by Ellman's reagent based assay; assay type: functional, cell-based; procedure, shortened: as §6
[29] = target: Glutathione S-transferase P (Homo sapiens) (UniProt P09211); assay: Inhibition of GSTP1 in human H1299 cells assessed as reduction in GST-pi activity pre-incubated for 3 hrs followed by chlorodinitrobenzene and reduced glutathione addition by photometric assay
[30] = system: MDA-MB-231; assay: Induction of cell cycle arrest in p53 mutant expressing human MDA-MB-231 cells assessed as accumulation at G2/M phase incubated for 24 hrs by propidium iodide staining based flow cytometry; assay type: functional

Question: With C=C(CC)C(=O)c1ccc(OCC(=O)N[C@@H]2[C@@H](O)[C@H](O)[C@@H](CO)O[C@H]2O)c(Cl)c1Cl as the compound, how does the “Ratio IC50” value [1] read?
Answer: Its value is 3.

Question: And the Activity [2]?
Answer: Its Activity is “Active”.

Question: And the Activity [3]?
Answer: Its Activity is “Active”.

Question: And the Activity [4]?
Answer: Its Activity is “Non-toxic”.

Question: What about the Activity [5] of the same compound?
Answer: Its Activity is “inactive”.

Question: And the Activity [6]?
Answer: Its Activity is “Non-toxic”.

Question: What about the Activity [7] of the same compound?
Answer: The Activity was “inactive”.

Question: What about the IC50 [8] of the same compound?
Answer: Its IC50 is 18.4 µM.

Question: What about the “Ratio IC50” value [9] of the same compound?
Answer: Its value is 3.

Question: And the Activity [10]?
Answer: Its Activity is “inactive”.

Question: And the Activity [11]?
Answer: The Activity was “Non-toxic”.

Question: And the Activity [12]?
Answer: Its Activity is “Non-toxic”.

Question: What about the Activity [13] of the same compound?
Answer: The Activity was “inactive”.

Question: And the Activity [14]?
Answer: Its Activity is “Active”.

Question: What about the IC50 [15] of the same compound?
Answer: The IC50 was 11.5 µM.

Question: What about the Activity [16] of the same compound?
Answer: Its Activity is “Non-toxic”.

Question: What about the Activity [17] of the same compound?
Answer: The Activity was “Dose-dependent effect”.

Question: What about the Imax [18] of the same compound?
Answer: Its Imax is 58%.

Question: What about the “Ratio IC50” value [19] of the same compound?
Answer: The value was 3.

Question: What about the IC50 [20] of the same compound?
Answer: Its IC50 is 10.1 µM.

Question: What about the Activity [21] of the same compound?
Answer: Its Activity is “Active”.

Question: And the Activity [22]?
Answer: Its Activity is “inactive”.

Question: And the Imax [23]?
Answer: Its Imax is 60%.

Question: What about the Activity [24] of the same compound?
Answer: The Activity was “Active”.

Question: And the Activity [25]?
Answer: Its Activity is “Active”.

Question: What about the Activity [26] of the same compound?
Answer: The Activity was “Active”.

Question: What about the IC50 [27] of the same compound?
Answer: Its IC50 is 16.1 µM.

Question: What about the Activity [28] of the same compound?
Answer: The Activity was “Dose-dependent effect”.

Question: What about the Activity [29] of the same compound?
Answer: Its Activity is “Dose-dependent effect”.

Question: And the Activity [30]?
Answer: Its Activity is “Dose-dependent effect”.
